The target in assay [1] is T1, Dihydroorotate dehydrogenase (Plasmodium falciparum, UniProt Q54A96).
T1 sequence (Q54A96 whole entry): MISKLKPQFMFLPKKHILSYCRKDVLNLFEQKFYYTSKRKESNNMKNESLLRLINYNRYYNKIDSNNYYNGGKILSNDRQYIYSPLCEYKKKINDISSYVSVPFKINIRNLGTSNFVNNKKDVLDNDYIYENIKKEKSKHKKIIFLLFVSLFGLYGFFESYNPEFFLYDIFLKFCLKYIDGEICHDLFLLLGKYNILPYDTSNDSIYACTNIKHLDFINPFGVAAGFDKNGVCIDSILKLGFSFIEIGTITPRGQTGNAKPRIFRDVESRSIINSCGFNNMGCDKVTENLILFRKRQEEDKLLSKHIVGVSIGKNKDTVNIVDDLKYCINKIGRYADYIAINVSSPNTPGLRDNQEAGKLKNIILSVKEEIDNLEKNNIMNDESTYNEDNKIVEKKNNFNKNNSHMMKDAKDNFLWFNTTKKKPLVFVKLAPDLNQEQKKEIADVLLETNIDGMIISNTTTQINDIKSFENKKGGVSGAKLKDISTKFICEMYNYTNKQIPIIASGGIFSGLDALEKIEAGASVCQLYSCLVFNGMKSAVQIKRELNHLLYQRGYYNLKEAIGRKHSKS
Put plainly: Inhibition of Plasmodium falciparum DHODH assessed as reduction of 2,6-dichloroindophenol by stopped flow spectroscopy. In short, it runs like this:
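Truncated soluble enzyme expressed in E. coli. Steady-state assay: DCIP (0.12 mM) reduction at 600 nm, 5–10 nM enzyme, 0.2 mM L-dihydroorotate, 0.02 mM CoQD, in 100 mM HEPES pH 8.0, 150 mM NaCl, 10% glycerol, 0.1% Triton, 20°C.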

For assay [2], the target named is Dihydroorotate dehydrogenase (quinone), mitochondrial (Homo sapiens, UniProt Q02127). Put plainly: Inhibition of human DHODH assessed as reduction of 2,6-dichloroindophenol by stopped flow spectroscopy. In short, it runs like this: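 Truncated soluble enzyme expressed in E. coli. Steady-state assay: DCIP (0.12 mM) reduction at 600 nm, 5–10 nM enzyme, 0.2 mM L-dihydroorotate, 0.02 mM CoQD, in 100 mM HEPES pH 8.0, 150 mM NaCl, 10% glycerol, 0.1% Triton, 20°C. CoQ-independent oxidase background subtracted; triplicate points per concentration; IC50 from curve fit, ≥2 experiments.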
Dihydroorotate dehydrogenase (quinone), mitochondrial, sequence (Q02127 whole entry, the tested form may be a part): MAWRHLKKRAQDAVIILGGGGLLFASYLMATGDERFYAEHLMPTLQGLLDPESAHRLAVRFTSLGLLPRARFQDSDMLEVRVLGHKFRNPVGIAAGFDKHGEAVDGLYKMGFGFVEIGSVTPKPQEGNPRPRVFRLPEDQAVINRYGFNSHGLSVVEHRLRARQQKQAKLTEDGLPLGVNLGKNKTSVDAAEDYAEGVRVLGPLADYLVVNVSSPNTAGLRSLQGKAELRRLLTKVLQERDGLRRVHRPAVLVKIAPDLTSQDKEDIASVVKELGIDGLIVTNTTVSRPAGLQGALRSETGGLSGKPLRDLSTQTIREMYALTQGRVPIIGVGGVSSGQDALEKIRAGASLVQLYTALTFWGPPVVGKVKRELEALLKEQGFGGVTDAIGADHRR

Assay [3] has as its system Plasmodium falciparum. Put plainly: Antiplasmodial activity against Plasmodium falciparum 3D7 in erythrocytes as [3H]hypoxanthine uptake. Type of assay: functional, organism-based. The procedure, abridged: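 Parasites grown in RPMI-1640 with 20% human type A+ plasma and 2% (w/v) red blood cells; drug-treated infected erythrocytes assayed for [3H]-hypoxanthine uptake. Triplicate points over a range of inhibitor concentrations; EC50 from fit of % proliferation to a Hill-type equation; reported values average at least 2 independent experiments.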

Assay [4] deals with Plasmodium falciparum. Put plainly: Antiplasmodial activity against Plasmodium falciparum HB3 in erythrocytes as [3H]hypoxanthine uptake. To be noted: HB3, 3 h.
Assay [5] has as its system Plasmodium falciparum. Put plainly: Antiplasmodial activity against Plasmodium falciparum D6 in erythrocytes as [3H]hypoxanthine uptake. The conditions noted are these: D6, 3 h.
Assay [6] concerns Plasmodium falciparum. Put plainly: Antiplasmodial activity against Plasmodium falciparum Dd2 in erythrocytes as [3H]hypoxanthine uptake. The conditions noted are these: Dd2, 3 h.
The subject of assay [7] is Plasmodium falciparum. Put plainly: Antiplasmodial activity against Plasmodium falciparum K1 in erythrocytes as [3H]hypoxanthine uptake. The conditions noted are these: K1, 3 h.
The test system of assay [8] is Plasmodium falciparum. Put plainly: Antiplasmodial activity against Plasmodium falciparum FCR3 in erythrocytes as [3H]hypoxanthine uptake. To be noted: FCR3, 3 h.
Assay [9] relates to L1210. Put plainly: Cytotoxicity against mouse L1210 cells.

A word on the IC50: it is the point on the concentration scale where inhibition reaches its midpoint. The term EC50 denotes the concentration that produces a half-maximal response. Read a high EC50 as weaker potency.

Take `Cc1cc(Nc2ccccc2)n2ncnc2n1`: the 50% inhibitory concentration (IC50) was > 100000 nM in assay [1], > 200000 nM in assay [2] and > 100000 nM in assay [3].

As to `Cc1cc(Nc2cccc3ccccc23)n2ncnc2n1`, the concentration for half-maximal inhibition (IC50) is 45000 nM in assay [1], > 200000 nM in [2] and 4400 nM in [3].

Regarding `Cc1cc(Nc2ccc3ncccc3c2)n2ncnc2n1`, the IC50 in [1] is 1200 nM; in [2], > 200000 nM; in assay [3] it was 2200 nM.

`Cc1cc(Nc2ccc3ccccc3c2)n2ncnc2n1`: the EC50 was 100 nM in [4]; 58 nM in [5]; 140 nM in assay [6]; 140 nM in assay [7]; 180 nM in assay [8]; > 10000 nM in assay [9]. Further, the IC50 in [2] was > 200000 nM; in [3] it was 79 nM.

As for `Cc1cc(Nc2ccc3cc4ccccc4cc3c2)n2ncnc2n1`, the IC50 in assay [1] was 56 nM; in assay [2], > 200000 nM; in assay [3], 190 nM.

Consider `CCc1cc(Nc2ccc3ccccc3c2)n2ncnc2n1`, for which the figures for the IC50 in assay [1], in [2] and in assay [3] were 190 nM, > 200000 nM and 310 nM, respectively.

Turning to `Cc1cc(Nc2ccc3c(=O)cc(C)oc3c2)n2ncnc2n1`, the IC50 in assay [1] is 2000 nM; in assay [2], > 200000 nM; in assay [3], 410 nM.

Consider `Cc1nc2ncnn2c(Nc2ccc3ccccc3c2)c1C`, for which the 50% inhibitory concentration (IC50) in assay [1] was 160 nM; in assay [2], > 200000 nM; in [3], 550 nM.

With `Cc1cc(N(C)c2ccc3ccccc3c2)n2ncnc2n1`, the values for the half-inhibitory concentration (IC50) in assay [1], in assay [2] and in assay [3] were 3000 nM, > 200000 nM and 16000 nM, respectively.

As for `Cc1cc(N(Cc2ccccc2)c2ccc3ccccc3c2)n2ncnc2n1`, the values for the concentration for half-maximal inhibition (IC50) in assay [1], in assay [2] and in assay [3] were 93000 nM, > 200000 nM and 35000 nM, respectively.

As for `Cc1cc(Nc2ccc(C(N)=O)cc2)n2ncnc2n1`, the IC50 is > 200000 nM in assay [1], > 200000 nM in [2] and > 50000 nM in assay [3].

As for `Cc1cc(Nc2cc3ccccc3cc2O)n2ncnc2n1`, the figures for the 50% inhibitory concentration (IC50) in assay [1], in [2] and in assay [3] were 330 nM, > 200000 nM and 1700 nM, respectively.

Take `Cc1cc(Nc2cnc3ccccc3c2)n2ncnc2n1`: the results for the IC50 in [1], in assay [2] and in [3] were 1700 nM, > 200000 nM and 1600 nM, respectively.

In the case of `FC(F)(F)c1cc(Nc2ccc3ccccc3c2)n2ncnc2n1`, the IC50 in [1] was 210 nM; in assay [2], > 200000 nM; in assay [3] it was 3300 nM.

Source of the values: ChEMBL document CHEMBL1150779, “Triazolopyrimidine-based dihydroorotate dehydrogenase inhibitors with potent and selective activity against the malaria parasite Plasmodium falciparum” (J Med Chem, 2008).
